Results taken from ChEMBL document CHEMBL5058577, “EUbOPEN Chemogenomics Library 2 (Multiplex)” (2022).

Test system: HEK-293T
Test: Multiplex assay against HEK293T
Format: toxicity, cell-based
Conditions: human
Procedure, shortened: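 Cells were classed with CellPathfinder machine-learning gating, first as Hoechst high-intensity objects or normal cells, then (normal cells) as healthy, pyknosed or fragmented nuclei, and finally (pyknosed cells) as mitotic or apoptotic. Staining of live cells at seeding used Hoechst33342, BioTracker Green Microtubule Cytoskeleton Dye, MitoTracker Red and Annexin V Alexa Fluor 680, with imaging on a CQ1 microscope at 37°C and 5% CO2 after compound addition. Tubulin, mitochondrial-mass and membrane-permeability phenotypes are per cents of healthy-nucleus cells.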

[1] = 12 h, 1 µM, compound concentration 1 uM, replicate 1
[2] = 12 h, 1 µM, compound concentration 1 uM, replicate 2
[3] = 12 h, 10 µM, compound concentration 10 uM, replicate 1
[4] = 12 h, 10 µM, compound concentration 10 uM, replicate 2
[5] = 24 h, 1 µM, compound concentration 1 uM, replicate 1
[6] = 24 h, 1 µM, compound concentration 1 uM, replicate 2
[7] = 24 h, 10 µM, compound concentration 10 uM, replicate 1
[8] = 24 h, 10 µM, compound concentration 10 uM, replicate 2
[9] = 48 h, 1 µM, compound concentration 1 uM, replicate 1
[10] = 48 h, 1 µM, compound concentration 1 uM, replicate 2
[11] = 48 h, 10 µM, compound concentration 10 uM, replicate 1
[12] = 48 h, 10 µM, compound concentration 10 uM, replicate 2

## COc1cc(C(=O)N2CC[C@@H](O)[C@@H](N)C2)cc2nc(-c3cc4ccccc4n3CC3CC3)n(C)c12.Cl
[1]
  Population Apoptotic (%): 48%
  Population Fragmented Nuclei (%): 6%
  Population Healthy Nuclei (%): 79%
  Population Hoechst High Intensity Objects (%): 10%
  Population Membrane Permeable-Phenotype (%): 0%
  Population Mitochondria Different-Phenotype (%): 56%
  Population Mitotic Cells (%): 51%
  Population Normal (%): 89%
  Population Pyknosed Nuclei (%): 13%
  Population Tubulin-Different-Phenotype (%): 52%
  Total Cell Count: 398
[2]
  Population Apoptotic (%): 70%
  Population Fragmented Nuclei (%): 2%
  Population Healthy Nuclei (%): 77%
  Population Hoechst High Intensity Objects (%): 15%
  Population Mitochondria Different-Phenotype (%): 71%
  Population Mitotic Cells (%): 29%
  Population Normal (%): 84%
  Population Pyknosed Nuclei (%): 20%
  Population Tubulin-Different-Phenotype (%): 37%
  Total Cell Count: 281
[3]
  Population Apoptotic (%): 71%
  Population Fragmented Nuclei (%): 5%
  Population Healthy Nuclei (%): 66%
  Population Hoechst High Intensity Objects (%): 21%
  Population Membrane Permeable-Phenotype (%): 0%
  Population Mitochondria Different-Phenotype (%): 90%
  Population Mitotic Cells (%): 28%
  Population Normal (%): 78%
  Population Pyknosed Nuclei (%): 28%
  Population Tubulin-Different-Phenotype (%): 79%
  Total Cell Count: 260
[4]
  Population Fragmented Nuclei (%): 4%
  Population Healthy Nuclei (%): 80%
  Population Hoechst High Intensity Objects (%): 18%
  Population Membrane Permeable-Phenotype (%): 2%
  Population Mitochondria Different-Phenotype (%): 88%
  Population Normal (%): 81%
  Population Pyknosed Nuclei (%): 15%
  Population Tubulin-Different-Phenotype (%): 72%
  Total Cell Count: 350
[5]
  Population Apoptotic (%): 42%
  Population Fragmented Nuclei (%): 9%
  Population Healthy Nuclei (%): 77%
  Population Hoechst High Intensity Objects (%): 6%
  Population Membrane Permeable-Phenotype (%): 0%
  Population Mitochondria Different-Phenotype (%): 42%
  Population Mitotic Cells (%): 57%
  Population Normal (%): 93%
  Population Pyknosed Nuclei (%): 13%
  Population Tubulin-Different-Phenotype (%): 33%
  Total Cell Count: 527
[6]
  Population Apoptotic (%): 60%
  Population Fragmented Nuclei (%): 7%
  Population Healthy Nuclei (%): 79%
  Population Hoechst High Intensity Objects (%): 12%
  Population Mitochondria Different-Phenotype (%): 64%
  Population Mitotic Cells (%): 39%
  Population Normal (%): 87%
  Population Pyknosed Nuclei (%): 12%
  Population Tubulin-Different-Phenotype (%): 30%
  Total Cell Count: 363
[7]
  Population Apoptotic (%): 58%
  Population Fragmented Nuclei (%): 8%
  Population Healthy Nuclei (%): 70%
  Population Hoechst High Intensity Objects (%): 18%
  Population Membrane Permeable-Phenotype (%): 0%
  Population Mitochondria Different-Phenotype (%): 94%
  Population Mitotic Cells (%): 41%
  Population Normal (%): 81%
  Population Pyknosed Nuclei (%): 20%
  Population Tubulin-Different-Phenotype (%): 78%
  Total Cell Count: 312
[8]
  Population Apoptotic (%): 65%
  Population Fragmented Nuclei (%): 6%
  Population Healthy Nuclei (%): 78%
  Population Hoechst High Intensity Objects (%): 21%
  Population Mitochondria Different-Phenotype (%): 92%
  Population Mitotic Cells (%): 34%
  Population Normal (%): 78%
  Population Pyknosed Nuclei (%): 15%
  Population Tubulin-Different-Phenotype (%): 74%
  Total Cell Count: 411
[9]
  Population Apoptotic (%): 24%
  Population Fragmented Nuclei (%): 9%
  Population Healthy Nuclei (%): 79%
  Population Hoechst High Intensity Objects (%): 5%
  Population Membrane Permeable-Phenotype (%): 0%
  Population Mitochondria Different-Phenotype (%): 37%
  Population Mitotic Cells (%): 75%
  Population Normal (%): 94%
  Population Pyknosed Nuclei (%): 10%
  Population Tubulin-Different-Phenotype (%): 28%
  Total Cell Count: 816
[10]
  Population Apoptotic (%): 64%
  Population Healthy Nuclei (%): 80%
  Population Hoechst High Intensity Objects (%): 7%
  Population Mitochondria Different-Phenotype (%): 48%
  Population Mitotic Cells (%): 36%
  Population Normal (%): 92%
  Population Tubulin-Different-Phenotype (%): 22%
  Total Cell Count: 520
[11]
  Population Apoptotic (%): 76%
  Population Fragmented Nuclei (%): 13%
  Population Healthy Nuclei (%): 68%
  Population Hoechst High Intensity Objects (%): 18%
  Population Membrane Permeable-Phenotype (%): 0%
  Population Mitochondria Different-Phenotype (%): 89%
  Population Mitotic Cells (%): 23%
  Population Normal (%): 81%
  Population Pyknosed Nuclei (%): 17%
  Population Tubulin-Different-Phenotype (%): 81%
  Total Cell Count: 386
[12]
  Population Healthy Nuclei (%): 75%
  Population Hoechst High Intensity Objects (%): 23%
  Population Mitochondria Different-Phenotype (%): 87%
  Population Normal (%): 76%
  Population Pyknosed Nuclei (%): 10%
  Population Tubulin-Different-Phenotype (%): 74%
  Total Cell Count: 467
